Only some compounds are listed: those with a hit (about 4.3% of all), similar ones and a draw of the others.
CHO parental Ca = counter-screen: ATP calcium response change in parental CHO cells. inhibition, % at 5.6 µM. actives 0.63% (n = 330,000). parental CHO-K1, ATP-induced calcium, Fluo-8 fluorescence;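 active means inhibition above that plate's mean sample inhibition plus 3 SD, cut at about 26% in these data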;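 further: 0% = ATP-challenged DMSO wells and 100% = DMSO wells without ATP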
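Test system: parental CHO cells; detection: calcium-sensitive Fluo-8 fluorescence; evaluation: percent inhibition of calcium signal; also added: ATP as calcium-mobilizing challenge; repeats: one well per compound; control set: ATP-challenged DMSO wells low, unchallenged DMSO wells high; compound: single nominal dose of 5.6 µM per compound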
TAAR1 antag = antagonists of human TAAR1 | Q96RJ0 | CHO RD-HGA16 TAAR1, Fluo-8 calcium fluorescence, antagonist | inhibition, % at 3 µM | actives 1.5% (n = 360,000) | AID 624466;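 active means inhibition above a per-plate cutoff, the mean inhibition of test compounds on that plate plus 3 SD, cut at about 49% in these data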;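 further: 0% = DMSO plus EC80 beta-PEA response and 100% = DMSO alone without agonist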
Target sequence (Q96RJ0 whole entry, looked up): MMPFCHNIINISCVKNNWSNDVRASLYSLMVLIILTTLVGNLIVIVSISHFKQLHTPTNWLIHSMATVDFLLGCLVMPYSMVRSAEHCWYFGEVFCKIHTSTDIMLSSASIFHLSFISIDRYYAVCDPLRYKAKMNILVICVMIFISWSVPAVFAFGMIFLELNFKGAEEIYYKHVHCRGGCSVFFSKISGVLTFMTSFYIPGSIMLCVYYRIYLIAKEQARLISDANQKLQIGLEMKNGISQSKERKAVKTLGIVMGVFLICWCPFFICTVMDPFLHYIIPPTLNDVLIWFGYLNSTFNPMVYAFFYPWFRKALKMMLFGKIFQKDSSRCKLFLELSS
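Assay system: CHO-derived RD-HGA16 cells stably expressing human TAAR1 plus Gα16. Timing: 140 s kinetic read after compound, 140 s after agonist. Technique: kinetic Fluo-8 calcium fluorescence measurement. Measure: % inhibition of agonist calcium response.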
OX1R antag-1 = antagonists of human orexin 1 receptor (OX1R); actives 1.8% (n = 330,000); OX1R-expressing cells, FRET antagonist read-out; O43613; inhibition, % at 6.6 µM; in the data active means inhibition mostly above about 38%, no sharp cut-off; inactive means mostly below about 40%;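 further: 0% = agonist challenge alone and 100% = reference antagonist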
Target sequence (O43613 whole entry, looked up): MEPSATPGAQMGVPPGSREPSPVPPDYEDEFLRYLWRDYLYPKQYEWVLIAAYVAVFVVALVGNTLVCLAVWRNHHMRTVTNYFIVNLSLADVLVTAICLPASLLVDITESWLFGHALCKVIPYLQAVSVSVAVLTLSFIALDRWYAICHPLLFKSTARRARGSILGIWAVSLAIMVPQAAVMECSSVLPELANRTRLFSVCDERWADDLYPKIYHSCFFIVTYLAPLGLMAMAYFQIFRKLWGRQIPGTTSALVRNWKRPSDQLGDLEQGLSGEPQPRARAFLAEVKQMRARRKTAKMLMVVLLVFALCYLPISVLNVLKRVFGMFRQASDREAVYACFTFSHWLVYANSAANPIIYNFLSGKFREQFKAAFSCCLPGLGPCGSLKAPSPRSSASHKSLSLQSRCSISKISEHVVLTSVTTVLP
TAAR1 agonist = human TAAR1 agonism; Q96RJ0; CHO RD-HGA16 TAAR1, Fluo-8 calcium fluorescence; vehicle wells 0%, saturating PEA agonist 100%; activation, % at 3 µM; actives 0.99% (n = 360,000);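 active means activation above the mean activation of all test compounds in the run plus 3 SD, cut at about 38% in these data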
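Test system: RD-HGA16 (CHO) cells co-expressing Gα16 and hTAAR1; dosing: one-point dosing at 3 µM (nominal); timing: 17-24 h seeding, 75 min 37 °C dye, 30 min RT; signal: kinetic Fluo-8 calcium fluorescence; read-out basis: % activation relative to PEA EC100 response; controls: DMSO and PEA EC100; replicates: n 1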
OX1R antag-2 = human HCRTR1 antagonism | O43613 | CHO/OX1R cells, Fluo-8 calcium fluorescence, orexin A | inhibition, % at 5 µM | actives 0.43% (n = 330,000) | AID 434989;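 active means inhibition above its plate's threshold, mean inhibition of all tested compounds on the plate plus 3 SD, cut at about 37% in these data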;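 further: 0% = orexin A challenge wells and 100% = SB-334867-A antagonist wells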
GalR3 antag = human GalR3 antagonism | O60755 | HEK293 GalR3-CNG cAMP membrane potential fluorescence; galR3 body fused to GalR1 C-terminus | inhibition, % at 3 µM | actives 0.44% (n = 360,000);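 active means inhibition above the screen-wide average plus 3 SD, cut at about 13% in these data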;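 further: forskolin and galanin both at EC90 stimulate the cells; cAMP rise reported by CNG channel membrane potential dye signal; 0% = forskolin plus galanin with DMSO and 100% = forskolin alone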
OX1R HTRF confirm = confirmation of human orexin 1 receptor antagonists, HTRF format. shares compounds with OX1R antag-1. OX1R-expressing cells, HTRF antagonist assay. inhibition, % at 6.6 µM. actives 49% (n = 1,800). AID 492964; in the data active means inhibition above about 55%;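 further: CHO cells expressing OX1R stimulated with orexin A at about EC80; 0% = agonist challenge alone and 100% = reference antagonist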
CHO-K1 HTRF = counter-screen: parental CHO-K1 HTRF response. shares compounds with OX1R antag-1. parental CHO-K1 cells, HTRF counterscreen. inhibition, % at 6.6 µM. actives 48% (n = 1,800). AID 493232; in the data active means inhibition above about 17%;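 further: 0% = agonist challenge with vehicle and 100% = vehicle alone without agonist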
Active calls of the source: *; / = not tested or not shown; + = active, no number.

SMILES	CHO parental Ca	TAAR1 antag	OX1R antag-1	TAAR1 agonist	OX1R antag-2	GalR3 antag	OX1R HTRF confirm	CHO-K1 HTRF
Cc1ccc(C(=O)Oc2cccc(NC(=O)c3cccs3)c2)cc1S(=O)(=O)N1CCOCC1	15.7	57.1*	79.1*	11.2	20.7	-2.7	32.4	10.2
CC(C)(C)C1CCCCC1NC(=O)c1ccncc1 (stereo not drawn)	/	10.2	/	0.9	/	-7.9	/	/
O=c1[nH]c(=O)c2nc(-c3ccc(Cl)cc3)cnc2[nH]1	-6.4	-2.6	77.5*	0.3	-5.0	-5.0	51.5	68.4*
COc1ccccc1C(=O)Oc1ccc2c(c1)O/C(=C\c1ccncc1)C2=O	-6.3	46.6	77.8*	12.9	-9.1	-2.6	19.3	-6.1
Cc1nc(C(F)(F)F)ccc1C(=O)N1CCC1(C)C(=O)NS(=O)(=O)c1c(C)noc1C (stereo not drawn)	/	-8.1	/	0.9	/	-4.3	/	/
COc1cc(CC2COC(=O)C2Cc2ccc(O)c(OC)c2)ccc1O (stereo not drawn)	/	-0.9	/	4.6	/	-3.8	/	/
O=C(COC(=O)c1ccc([N+](=O)[O-])s1)NCc1ccc(F)cc1	-9.8	-0.1	89.1*	5.6	-8.8	-12.2	46.4	48.0*
COc1ccc(N2CCN(C(=O)CCS(=O)(=O)c3cccc4nsnc34)CC2)cc1	-12.5	2.4	90.3*	-0.9	-15.6	-7.0	37.3	48.2*
O=C(O)c1ccccc1O	3.9	-11.0	7.2	0.7	-5.7	-1.9	/	/
O=C1C(=O)N(CCN2CCOCC2)C(c2ccccn2)/C1=C(/O)c1ccccc1 (stereo not drawn)	-6.6	-6.0	178.5*	8.8	-5.4	0.6	26.4	36.0*
Cc1ccc2nc(SCC(=O)c3ccc(O)cc3O)[nH]c2c1	2.8	-30.4	81.2*	40.9*	3.0	9.1	79.1*	-5.1
O=C(Nc1ccc(C(O)c2ccccc2)cc1)[C@@H]1O[C@H](CO)[C@H](O)[C@H](O)[C@H]1O (stereo partly drawn)	/	-14.3	/	1.1	/	3.3	/	/
O=[N+]([O-])c1c(NCCO)cc(N2CCC3(CC2)OCCO3)c2nonc12	0.0	-0.3	169.7*	0.8	4.3	-11.2	45.8	82.4*
CCN1C(=O)/C(=C2/SC(C)=C(C)N2CC)SC1=S	-15.8	-0.8	96.0*	4.0	10.7	-2.4	83.8*	7.2
Cc1cc[n+](CC(=O)c2cc3ccccc3oc2=O)cc1	-5.5	-17.6	78.3*	1.8	-7.1	-2.0	69.0*	85.7*
CCN(CC)c1ccc2cc(C(N)=O)c(=O)oc2c1	-3.3	-2.5	19.2	10.1	-4.7	-7.3	/	/
CCC(=O)Nc1ccccc1Nc1cc(C#N)c(C#N)cc1[N+](=O)[O-]	-20.2	5.2	+	14.4	-17.2	-2.1	59.1*	71.8*
O=C(Nc1cc(S(=O)(=O)N2CCCCC2)ccc1O)c1ccccc1NS(=O)(=O)c1ccc(F)c(F)c1	-17.4	4.4	82.9*	11.8	12.1	-3.0	41.8	2.4
COc1ccc(CCNC(=O)CCNS(=O)(=O)c2cccc3nonc23)cc1OC	-9.3	-3.9	39.5	3.7	-13.8	-3.4	/	/
COCCNc1nc2cc(-c3ccccc3OC)sc2c(=O)n1C	/	-12.4	/	-1.0	/	-9.2	/	/
O=C(CSc1nnc2nnc3ccccc3n12)N1CCOCC1	-0.6	-7.2	94.0*	1.1	2.3	-1.8	72.2*	102.8*
Cc1nnc(SCC(=O)NCC2COc3ccccc3O2)s1 (stereo not drawn)	-4.2	-14.5	-1.1	18.7	0.5	-1.6	/	/
Oc1nc(Nc2ccc(F)cc2)sc1/C=C1\C=Nc2ccccc21	1.9	27.5	93.4*	-0.7	22.9	-7.8	23.4	-0.5
Cc1ccc(SCC(=O)OCC(=O)NC2(C#N)CCCCC2)cc1	/	-22.6	/	-0.1	/	-0.9	/	/
O=C(OCc1nc2ccccc2[n+]([O-])c1C(=O)c1ccccc1)c1ccco1	-26.0	-10.7	27.1	-0.7	-34.7	-2.8	/	/
SMILES	CHO parental Ca	TAAR1 antag	OX1R antag-1	TAAR1 agonist	OX1R antag-2	GalR3 antag	OX1R HTRF confirm	CHO-K1 HTRF
C=CCn1c(SCC(=O)Nc2cccc(C(=O)OC)c2)nnc1C(C)NC(=O)c1cccs1 (stereo not drawn)	-6.2	-0.2	-0.9	7.2	-18.3	-3.6	/	/
CC1CCN(C(=O)Cn2c3ccc(F)cc3c3nc4n(c(=O)c32)CCCS4)CC1	-11.1	/	90.7*	/	-22.3	/	20.2	7.4
CCOc1ccc(Br)cc1C1=CC(=O)C[C@H](c2ccc(OC)cc2)C1	-15.4	14.2	2.6	7.0	-14.8	-5.5	/	/
Cc1cc2c(c(=O)o1)[C@@]1(C(=O)N(C)c3cc(Br)ccc31)C1=C(CCCC1=O)O2	/	-7.1	/	1.8	/	-2.1	/	/
C=CCSc1nnc2c(n1)OC(c1cccnc1)Nc1ccccc1-2 (stereo not drawn)	-11.9	-2.1	77.6*	13.3	-3.9	-2.4	22.3	8.3
COc1ccc(Nc2ncnc3c2oc2ccccc23)cc1	-9.2	-2.9	82.8*	4.2	-8.3	0.8	61.6*	10.8
O=C(c1cc(-c2ccccc2)nc2ccccc12)N1CCCC1	-9.9	-15.7	2.9	3.9	-17.9	-9.0	/	/
O=C1OCCN1/N=C/c1ccc([N+](=O)[O-])o1	-12.7	2.1	79.2*	0.2	14.0	/	60.4*	92.8*
COc1ccc(/C(O)=C2/C(=O)C(=O)N(CCN3CCOCC3)C2c2ccccn2)cc1OC (stereo not drawn)	-9.8	5.3	134.7*	10.6	-9.7	-3.2	29.0	28.5*
CCCNc1cc(=O)n(C)c(=O)n1C	12.4	-2.3	-3.2	0.3	-5.2	3.4	/	/
COc1ccccc1N1CCN(C(=O)c2cccc(S(=O)(=O)NCc3cccnc3)c2)CC1	-10.4	9.1	7.2	-0.1	-33.4	-6.5	/	/
CCN(CC)S(=O)(=O)c1ccc(N2CCOCC2)c(NC(=O)c2ccc3c(c2)OCCO3)c1	-15.4	-21.2	19.0	1.2	-32.9	-0.9	/	/
COc1cccc(-c2cc(CNC(=O)[C@H]3O[C@@H](n4cnc(C(N)=O)n4)[C@H](O)[C@@H]3O)no2)c1	/	-42.0	/	2.8	/	1.0	/	/
CCN(CC)C(=O)CSc1nnc2nnc3cc(Cl)ccc3n12	-16.3	-18.5	108.4*	4.4	-27.3	0.6	70.4*	126.3*
O=C(N/C(=C\c1ccccc1)C(=O)N1CCOCC1)c1ccccc1Br	-10.1	-3.7	14.9	36.6	-0.2	1.6	/	/
CCN1CCN(C(c2cccnc2)c2c(NC(=O)c3ccco3)sc(C)c2C)CC1 (stereo not drawn)	-4.5	-5.1	5.3	1.0	-15.4	-4.5	/	/
Nn1c(C2CCC2)nc2cc(Cl)ccc2c1=O	-9.0	-8.3	5.4	8.2	-12.9	-9.4	/	/

Assay outcomes (PubChem BioAssay)
